Experimental findings from ChEMBL document CHEMBL2163257 (J Med Chem, 2012) are described below.

Test [1] has as its target Histamine H2 receptor (Cavia porcellus) (UniProt P47747). The test can be described thus: Intrinsic agonist activity at guinea pig H2R-Gsalphas expressed in Sf9 cells by steady state GTPase activity assay relative to histamine. The test is classed as functional. The method, boiled down:
(§1)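 Steady-state GTPase assay with Sf9 membranes (5–20 µg protein) expressing hH2R- or gpH2R-Gsαs, in 50 mM Tris-HCl pH 7.4. Mix: 1.0 mM MgCl2, 100 µM EDTA, 100 nM GTP, 100 µM AppNHp, 5 mM creatine phosphate, creatine kinase, 0.2% BSA, ligand 0.1 nM–10 µM. After 2 min at 25 °C, [γ-32P]GTP or [γ-33P]GTP was added and reacted 20 min at 25 °C. Charcoal stop; released Pi counted. Emax referenced to histamine (1.0). Two to six experiments, duplicate.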

Test [2] has the same target. The test can be described thus: Intrinsic agonist activity at H2R in spontaneously beating guinea pig right atrium assessed as increase in heart rate relative to histamine. The following applies: Cardiac atrium. The test is classed as functional, tissue-based. In outline:
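Isolated spontaneously beating guinea pig right atrium. Ligand stocks (10 mM) and dilutions were made in fresh bath fluid. Tissue was washed for 30 min and equilibrated for 15 min. […] Emax is relative to maximal histamine heart-rate increase. Three to five experiments.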

Test [3] deals with T1, Histamine H4 receptor (Homo sapiens, UniProt Q9H3N8). Briefly: Agonist activity at human H4R-RGS19 Galphai2 Gbeta1gamma2 expressed in Sf9 cells at 0.1 nM to 1 mM by steady state GTPase activity assay. The test is classed as functional. In outline: (§2)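 Sf9 membranes coexpressing hH4R-RGS19 with Gαi2 and Gβ1γ2 were assayed for GTP hydrolysis with 5.0 mM MgCl2 and 100 mM NaCl (final), 100 nM GTP, 50 mM Tris-HCl pH 7.4. Ligands spanned 0.1 nM–1 mM. Preincubation was 2 min, then 20 min at 25 °C with [γ-32P]GTP or [γ-33P]GTP. Charcoal quench; Pi counted. Sigmoidal nonlinear regression; efficacy relative to histamine.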

The target in another test is Histamine H3 receptor (Homo sapiens, UniProt Q9Y5N1). The test can be described thus: Agonist activity at human H3R-Galphai2-Gbeta1gamma2-RGS4 expressed in Sf9 cells 0.1 nM to 1 mM by steady state GTPase activity assay. The test is classed as functional.
The target of test [4] is T1, Histamine H4 receptor. Briefly: Agonist activity at human H4R-RGS19 Galphai2 Gbeta1gamma2 expressed in Sf9 cells by steady state GTPase activity assay relative to histamine. The format is functional. The method, boiled down: as §2
Test [5] concerns the target T2, Histamine H2 receptor (Homo sapiens, UniProt P25021). Briefly: Intrinsic agonist activity at human H2R-Gsalphas expressed in Sf9 cells by steady state GTPase activity assay relative to histamine. The test is classed as functional. In outline:
as §1

The target in test [6] is Histamine H2 receptor (Cavia porcellus) (UniProt P47747). The test can be described thus: Agonist activity at H2R in spontaneously beating guinea pig right atrium assessed as increase in heart rate in presence of 100 uM H2R antagonist cimetidine. The following applies: Cardiac atrium. The format is functional, tissue-based.
Test [7] is described as follows: Agonist activity at human H2R-C17Y-A271D Gsalphas mutant containing human H2 receptor E2 loop expressed in Sf9 cells by steady state GTPase activity assay. The test is classed as functional. The method, boiled down:
(§3)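 Mutant H2R-Gsαs fusion proteins in Sf9 membranes were tested by steady-state GTPase hydrolysis: 1.0 mM MgCl2, 100 nM GTP, AppNHp/creatine phosphate regeneration, pH 7.4 Tris, 20 min at 25 °C with [γ-32P/33P]GTP, charcoal separation of Pi.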

Test [8] in a line: Agonist activity at guinea pig H2R hE2 loop Gsalphas mutant containing human H2 receptor E2 loop expressed in Sf9 cells by steady state GTPase activity assay. The format is functional. Conditions: Cavia porcellus. The method, boiled down:
as §3

The target of test [9] is Histamine H2 receptor (Cavia porcellus) (UniProt P47747). Briefly: Potency index, ratio of pEC50 for compound to pEC50 for histamine at guinea pig H2R-Gsalphas expressed in Sf9 cells at 0.1 nM to 10 uM by steady state GTPase activity assay. In outline: (§4)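 Sf9 membranes expressing human or guinea pig H2R-Gsαs fusion protein, 1.0 mM MgCl2, ATP, 100 nM GTP, AppNHp, creatine phosphate/kinase, BSA, Tris pH 7.4. Agonists 0.1 nM–10 μM, [γ-32P/33P]GTP hydrolysis 20 min at 25 °C, Pi counted. Curves fit by sigmoidal nonlinear regression. Potency given relative to histamine (set to 1.0). Two to six independent experiments in duplicate.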

For test [10], the target named is Histamine H1 receptor (Homo sapiens) (UniProt P35367). Briefly: Antagonist activity at human H1R-RGS4 expressed in Sf9 cells by steady state GTPase activity assay. The test is classed as functional. The method, boiled down: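 Sf9 membranes (5–20 μg protein) co-expressing human H1R with RGS4. Reaction with 1.0 mM MgCl2, 100 μM ATP, 100 nM GTP, AppNHp, creatine phosphate/kinase, 0.2% BSA, 50 mM Tris-HCl pH 7.4. Histamine 100 nM with test ligand 10 nM–1 mM. [γ-32P/33P]GTP added, 20 min at 25 °C. Charcoal stop, released Pi counted. pKB from sigmoidal nonlinear fits.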

The nature of test [11]: Selectivity index, ratio of EC50 for human H2R-Gsalphas to EC50 for guinea pig H2R-Gsalphas by steady state GTPase activity assay.
The target of test [12] is T2, Histamine H2 receptor. The test can be described thus: Potency index, ratio of pEC50 for compound to pEC50 for histamine at human H2R-Gsalphas expressed in Sf9 cells at 0.1 nM to 10 uM by steady state GTPase activity assay. The method, boiled down: as §4
In test [13] the target is Histamine H2 receptor (Cavia porcellus, UniProt P47747). Briefly: Agonist activity at guinea pig H2R-Gsalphas expressed in Sf9 cells at 0.1 nM to 10 uM by steady state GTPase activity assay. The format is functional. The method, boiled down: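 Steady-state GTPase assay with Sf9 membranes (5–20 µg protein) expressing hH2R- or gpH2R-Gsαs, in 50 mM Tris-HCl pH 7.4. Mix: 1.0 mM MgCl2, 100 µM EDTA, 100 nM GTP, 100 µM AppNHp, 5 mM creatine phosphate, creatine kinase, 0.2% BSA, ligand 0.1 nM–10 µM. After 2 min at 25 °C, [γ-32P]GTP or [γ-33P]GTP was added and reacted 20 min at 25 °C. Charcoal stop; released Pi counted. Two to six experiments, duplicate.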

The target of test [14] is T2, Histamine H2 receptor. Briefly: Agonist activity at human H2R-Gsalphas expressed in Sf9 cells at 0.1 nM to 10 uM by steady state GTPase activity assay.

One may read the pKb as −log10 of the Kb, conventionally taken in molar units. High values mean a small Kb, low ones a large Kb.

Calls of active or inactive are those of the source. The calls are words filed in the database; no cut-off is given here.

Chain of Histamine H3 receptor (Q9Y5N1 whole entry): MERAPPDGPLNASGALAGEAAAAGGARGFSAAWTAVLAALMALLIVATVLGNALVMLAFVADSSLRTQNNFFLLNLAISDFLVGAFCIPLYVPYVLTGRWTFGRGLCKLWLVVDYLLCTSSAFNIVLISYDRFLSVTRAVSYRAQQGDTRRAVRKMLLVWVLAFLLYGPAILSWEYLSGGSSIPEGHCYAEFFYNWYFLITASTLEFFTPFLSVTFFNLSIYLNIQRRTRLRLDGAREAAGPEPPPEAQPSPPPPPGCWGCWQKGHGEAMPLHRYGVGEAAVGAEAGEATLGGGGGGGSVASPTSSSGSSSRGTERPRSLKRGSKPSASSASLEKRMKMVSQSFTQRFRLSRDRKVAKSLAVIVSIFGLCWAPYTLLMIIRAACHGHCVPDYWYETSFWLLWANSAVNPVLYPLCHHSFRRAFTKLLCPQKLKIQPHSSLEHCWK
Chain of Histamine H2 receptor (Cavia porcellus) (P47747 whole entry, the tested form may be a part): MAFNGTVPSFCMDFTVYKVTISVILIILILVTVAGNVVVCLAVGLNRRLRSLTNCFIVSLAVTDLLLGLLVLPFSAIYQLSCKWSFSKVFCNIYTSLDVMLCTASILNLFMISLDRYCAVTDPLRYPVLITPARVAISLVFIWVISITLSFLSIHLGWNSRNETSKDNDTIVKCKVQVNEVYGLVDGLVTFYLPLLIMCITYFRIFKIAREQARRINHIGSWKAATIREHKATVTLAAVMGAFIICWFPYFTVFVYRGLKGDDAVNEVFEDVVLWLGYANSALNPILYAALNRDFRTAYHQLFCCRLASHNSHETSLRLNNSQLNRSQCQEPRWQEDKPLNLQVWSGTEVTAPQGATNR
T1 sequence (Q9H3N8 whole entry): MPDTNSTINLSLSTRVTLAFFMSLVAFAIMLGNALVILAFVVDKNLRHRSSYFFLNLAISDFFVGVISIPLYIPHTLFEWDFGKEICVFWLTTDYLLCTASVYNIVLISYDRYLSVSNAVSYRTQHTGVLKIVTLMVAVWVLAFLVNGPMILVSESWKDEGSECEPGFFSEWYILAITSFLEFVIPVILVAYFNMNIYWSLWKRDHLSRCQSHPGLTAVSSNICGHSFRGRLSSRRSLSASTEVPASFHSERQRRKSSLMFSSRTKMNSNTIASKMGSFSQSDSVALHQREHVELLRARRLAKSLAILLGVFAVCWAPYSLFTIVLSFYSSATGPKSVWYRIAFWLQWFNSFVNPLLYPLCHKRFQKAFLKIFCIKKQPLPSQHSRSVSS
T2 sequence (P25021 whole entry): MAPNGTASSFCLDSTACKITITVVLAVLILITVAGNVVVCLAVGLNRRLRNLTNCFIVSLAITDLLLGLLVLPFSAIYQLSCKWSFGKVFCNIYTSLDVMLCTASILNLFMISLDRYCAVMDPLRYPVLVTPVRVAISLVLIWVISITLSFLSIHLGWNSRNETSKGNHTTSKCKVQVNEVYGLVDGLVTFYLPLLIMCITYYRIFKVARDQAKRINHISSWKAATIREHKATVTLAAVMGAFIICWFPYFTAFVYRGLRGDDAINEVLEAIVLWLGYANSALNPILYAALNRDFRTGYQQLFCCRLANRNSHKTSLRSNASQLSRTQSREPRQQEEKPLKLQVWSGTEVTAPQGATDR
Chain of Histamine H2 receptor (Cavia porcellus, UniProt P47747) (P47747 whole entry): as the sequence (P47747 whole entry, the tested form may be a part) above
Chain of Histamine H1 receptor (Homo sapiens) (P35367 whole entry): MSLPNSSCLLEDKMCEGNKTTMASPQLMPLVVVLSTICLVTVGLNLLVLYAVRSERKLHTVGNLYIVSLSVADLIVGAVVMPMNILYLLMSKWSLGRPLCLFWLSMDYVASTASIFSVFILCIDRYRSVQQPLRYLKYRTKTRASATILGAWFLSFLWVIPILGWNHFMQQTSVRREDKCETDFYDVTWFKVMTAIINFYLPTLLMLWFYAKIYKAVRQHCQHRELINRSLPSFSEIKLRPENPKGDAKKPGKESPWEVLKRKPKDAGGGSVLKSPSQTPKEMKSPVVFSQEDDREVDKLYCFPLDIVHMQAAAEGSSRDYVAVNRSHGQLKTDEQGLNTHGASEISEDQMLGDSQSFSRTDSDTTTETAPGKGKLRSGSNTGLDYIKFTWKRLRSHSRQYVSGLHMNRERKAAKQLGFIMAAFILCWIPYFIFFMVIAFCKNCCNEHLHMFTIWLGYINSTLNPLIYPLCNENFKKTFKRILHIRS

Regarding `N/C(=N\C(=O)CCCCCCCCCCCCCCCCCCCCC(=O)/N=C(\N)NCCCc1cnc(N)s1)NCCCc1cnc(N)s1`, the Intrinsic activity in test [1] came to 0.36.

Consider `Cc1nc(N)sc1CCCN/C(N)=N/C(=O)CCCCCCCCCCCCCCCCCCCCC(=O)/N=C(\N)NCCCc1sc(N)nc1C`, for which the values for the Intrinsic activity in [2] and in test [1] were 0.62 and 0.58, respectively.

As to `N/C(=N\C(=O)CCCCC(=O)/N=C(\N)NCCCc1c[nH]cn1)NCCCc1c[nH]cn1`, the EC50 is 79.4 nM at Histamine H4 receptor [3] and over 10000 nM at Histamine H3 receptor. The Intrinsic activity in test [1] is 1; on Histamine H4 receptor [4], 0.42; at Histamine H2 receptor [5], 0.68.

Take `Cc1nc(N)sc1CCCN/C(N)=N/C(=O)CCCCC(=O)/N=C(\N)NCCCc1sc(N)nc1C`: the Intrinsic activity is 0.88 in [2], 0.9 in test [1] and 0.68 on Histamine H2 receptor [5]. Moreover, the %max in [6] amounted to 46%.

For the compound `N/C(=N\C(=O)CCCCCCCCC(=O)/N=C(\N)NCCCc1c[nH]cn1)NCCCc1c[nH]cn1`, the Intrinsic activity in [2] is 0.91; in test [1], 0.98; at Histamine H4 receptor [4], 0.44; on Histamine H2 receptor [5], 0.81. Also, the figures for the EC50 on Histamine H4 receptor [3] and on Histamine H3 receptor were 8.51 nM and 1.78 nM, respectively. Besides, the outcome in test [7] and in test [8] was Active.

As to `Cc1nc(N)sc1CCCN/C(N)=N/C(=O)CCCCCCCCC(=O)/N=C(\N)NCCCc1c[nH]cn1`, the EC50 on Histamine H4 receptor [3] was 8.51 nM; on Histamine H3 receptor, 2.88 nM. Moreover, the result in test [7] and in test [8] was Active. For the same compound, the Intrinsic activity came out at 1.01 in test [1], 0.52 at Histamine H4 receptor [4] and 0.76 at Histamine H2 receptor [5].

`N/C(=N\C(=O)CCCCCCCCCCCCCCCCCCCCC(=O)/N=C(\N)NCCCc1c[nH]cn1)NCCCc1c[nH]cn1` displayed an Intrinsic activity in test [1] of 0.19.

As to `Cc1nc(N)sc1CCCN/C(N)=N/C(=O)CCCCCCC(=O)/N=C(\N)NCCCc1sc(N)nc1C`, the Intrinsic activity amounted to 0.64 in [2], 0.81 in [1] and 0.62 on Histamine H2 receptor [5]. The outcome in test [7] and in [8] was Active.

As to `Cc1nc(N)sc1CCCN/C(N)=N/C(=O)CCc1ccccc1`, the Intrinsic activity worked out at 0.76 in test [1] and 0.79 at Histamine H2 receptor [5].

For the compound `Cc1nc(N)sc1CCN` [AMTHAMINE], the Intrinsic activity in test [2] was determined as 0.95; in test [1], 1.04; at Histamine H2 receptor [5] it was 0.91.

On to `N/C(=N\C(=O)CCCCCCC(=O)/N=C(\N)NCCCc1cnc(N)s1)NCCCc1cnc(N)s1`, for which the result in [7] and in [8] was Active. Also, the Intrinsic activity in test [1] was found to be 1; on Histamine H2 receptor [5], 0.79.

With `Cc1nc(N)sc1CCCN/C(N)=N/C(=O)CCCCCCCCC(=O)/N=C(\N)NCCCc1cnc(N)s1`, the outcome in test [7] and in test [8] was Active. In addition, the Intrinsic activity in test [1] came to 0.89; on Histamine H2 receptor [5], 0.75.

In the case of `N/C(=N\C(=O)CCCCCCCCCCCCCCC(=O)/N=C(\N)NCCCc1c[nH]cn1)NCCCc1c[nH]cn1`, the EC50 is 339 nM at Histamine H4 receptor [3] and over 1000 nM on Histamine H3 receptor. Moreover, the results for the Intrinsic activity (in [1]; on Histamine H2 receptor [5]) were 0.85 and 0.29, respectively.

`N/C(=N\C(=O)CCCCCCCCC(=O)/N=C(\N)NCCCc1ncn[nH]1)NCCCc1ncn[nH]1`: the Intrinsic activity worked out at 0.95 in [1] and 0.49 at Histamine H2 receptor [5].

As for `N/C(=N\C(=O)CCCCCCC(=O)/N=C(\N)NCCCc1c[nH]cn1)NCCCc1c[nH]cn1`, the figures for the Ratio (in [9]; on Histamine H2 receptor [12]) were 372 and 22.4, respectively. Further, the EC50 on Histamine H4 receptor [3] was 41.7 nM; at Histamine H2 receptor [13] (read-out: pEC50 (converted)) it was 3.24 nM; on Histamine H3 receptor it was 4.17 nM; at Histamine H2 receptor [14], 56.2 nM. For the same compound, the pKb in test [10] was 6.7. Further, the Ratio EC50 in test [11] is 17.4. Moreover, the Intrinsic activity in test [1] was 1.18; at Histamine H4 receptor [4], 0.51; on Histamine H2 receptor [5], 0.77.

`NC(=NCCCc1nnc[nH]1)NC(=O)CCCCCCCCC(=O)NC(N)=NCCCc1nnc[nH]1`: at Histamine H2 receptor [14], the EC50 is 151 nM.

In the case of `Cc1nc(N)sc1CCCN/C(N)=N/C(=O)CCCCCCCCCCC(=O)/N=C(\N)NCCCc1sc(N)nc1C`, the figures for the Intrinsic activity (in test [2]; in test [1]; at Histamine H2 receptor [5]) were 0.46, 0.66 and 0.46, respectively.

Regarding `Cc1nc(N)sc1CCCNC(=N)NC(=O)CCCCCCCCC(=O)NC(=N)NCCCc1sc(N)nc1C`, the EC50 at Histamine H2 receptor [13] (read-out: EC50) amounted to 0.39 nM.

As to `N/C(=N\C(=O)CCCCCCCCCCCCCCC(=O)/N=C(\N)NCCCc1cnc(N)s1)NCCCc1cnc(N)s1`, the Intrinsic activity in test [1] was 0.59; on Histamine H2 receptor [5], 0.14.

As to `Cc1nc(N)sc1CCCN/C(N)=N/C(=O)CCCCCCCCC(=O)/N=C(\N)NCCCc1sc(N)nc1C`, the figures for the Intrinsic activity (in test [2]; in [1]; on Histamine H2 receptor [5]) were 0.62, 0.79 and 0.53, respectively. The outcome in test [7] and in [8] was Active.

`N/C(=N\C(=O)CCCCCCCCC(=O)/N=C(\N)NCCCc1cnc(N)s1)NCCCc1cnc(N)s1`: the outcome in [7] and in test [8] was Active. Further, the values for the Intrinsic activity (in test [1]; at Histamine H2 receptor [5]) were 0.94 and 0.75, respectively.

Take `Cc1nc(N)sc1CCCN/C(N)=N/C(=O)CCCCCCCC(=O)/N=C(\N)NCCCc1sc(N)nc1C`: the values for the Intrinsic activity (in test [2]; in test [1]; on Histamine H2 receptor [5]) were 0.71, 0.9 and 0.48, respectively.

Take `Cc1nc(N)sc1CCCN/C(N)=N/C(=O)CCCCCCCCCCCCCCC(=O)/N=C(\N)NCCCc1sc(N)nc1C`: the Intrinsic activity in test [2] was 0.53; in [1] it was 0.51; on Histamine H2 receptor [5], 0.12. Further, the outcome in test [7] and in test [8] was Active.

On to `N=C(NCCCc1cnc[nH]1)NC(=O)CCCCCCCCCCCCCCCCCCCCC(=O)NC(N)=NCCCc1cnc[nH]1`, for which the EC50 at Histamine H4 receptor [3] was over 1000 nM; on Histamine H3 receptor, 447 nM.
